≈ marks a conversion by molar mass, not a printed value.
Tests used:
Escherichia coli = assay: Antimicrobial activity against Escherichia coli; format: functional
[1] = tested on: Mycobacterium tuberculosis; assay: Antimicrobial activity against Mycobacterium tuberculosis H37Rv by low oxygen recovery assay; format: functional
In short: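 MIC determined against M. tuberculosis H37Rv held in the non-replicating phenotype under low oxygen, with growth assessed after recovery.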

[2] = tested on: Mycobacterium tuberculosis; assay: Antimicrobial activity against Mycobacterium tuberculosis H37Rv in presence of 10% FBS; format: functional
[3] = tested on: Mycobacterium tuberculosis; assay: Ratio of MIC for Mycobacterium tuberculosis H37Rv by low oxygen recovery assay to MIC for Mycobacterium tuberculosis H37Rv; format: functional
[4] = tested on: Mycolicibacterium smegmatis; assay: Antimicrobial activity against Mycobacterium smegmatis; format: functional
[5] = tested on: Mycobacterium tuberculosis; assay: Antimicrobial activity against Mycobacterium tuberculosis H37Rv infected in african green monkey Vero cells; format: functional
Staphylococcus aureus = assay: Antimicrobial activity against Staphylococcus aureus; format: functional
[6] = tested on: Mycobacterium tuberculosis; assay: Ratio of MIC for Mycobacterium tuberculosis H37Rv in presence of 4% BSA to MIC for Mycobacterium tuberculosis H37Rv; format: functional
[7] = tested on: Mycobacterium tuberculosis; assay: Ratio of MIC for Mycobacterium tuberculosis H37Rv in presence of 10% FBS to MIC for Mycobacterium tuberculosis H37Rv; format: functional
Candida albicans = assay: Antimicrobial activity against Candida albicans; format: functional
Vero = assay: Cytotoxicity against african green monkey Vero cells; format: cell-based; settings: Chlorocebus sabaeus
[8] = tested on: Mycobacterium tuberculosis; assay: Antimicrobial activity against Mycobacterium tuberculosis H37Rv in presence of 4% BSA; format: functional

Question: With `O=C1C=Cc2nocc2/C1=C1/Nc2ccccc2C1=O` as the compound, how does the MIC (Escherichia coli) read?
Answer: > 50 µM

Question: And the MIC [1]?
Answer: 5.3 µM (≈ 1.4 µg/mL)

Question: And the MIC [2]?
Answer: 0.57 µM

Question: What about the Ratio [3] of the same compound?
Answer: 10

Question: And the MIC [4]?
Answer: > 50 µM

Question: What about the MIC [5] of the same compound?
Answer: 0.57 µM (≈ 0.151 µg/mL)

Question: And the MIC (Staphylococcus aureus)?
Answer: > 50 µM

Question: What about the Ratio [6] of the same compound?
Answer: 3.7

Question: What about the Ratio [7] of the same compound?
Answer: 1

Question: And the MIC (Candida albicans)?
Answer: > 50 µM

Question: And the IC50 (Vero)?
Answer: > 32 µM

Question: And the MIC [8]?
Answer: 2.1 µM

Question: Which MIC [5] does the source give for `O=C1/C(=C2\Nc3ccccc3C2=O)Nc2ccccc21` [INDIGO] here?
Answer: > 32 µM

Question: How did the MIC [5] turn out when `O=C1Nc2ccccc2/C1=C1/Nc2ccccc2C1=O` [INDIRUBIN] was run?
Answer: > 32 µM

Question: With `O=C1Nc2ccccc2/C1=C1\C(=O)Nc2ccccc21` [ISOINDIGO] as the compound, how does the MIC [5] read?
Answer: 27 µM (≈ 7.08 µg/mL)

Question: `NNC(=O)c1ccncc1` [ISONIAZID] was tested. Which MIC [1] did it give?
Answer: > 100 µM

Question: And the MIC [2]?
Answer: 0.24 µM

Question: And the MIC [4]?
Answer: 18.9 µM (≈ 2.59 µg/mL)

Question: What about the MIC [5] of the same compound?
Answer: 0.22 µM (≈ 0.0302 µg/mL)

Question: And the IC50 (Vero)?
Answer: > 100 µM

Question: What about the MIC [8] of the same compound?
Answer: 0.45 µM

Question: What does the source list for `CO[C@H]1/C=C/O[C@@]2(C)Oc3c(C)c(O)c4c(O)c(c(/C=N/N5CCN(C)CC5)c(O)c4c3C2=O)NC(=O)/C(C)=C\C=C\[C@H](C)[C@H](O)[C@@H](C)[C@@H](O)[C@@H](C)[C@H](OC(C)=O)[C@@H]1C` [RIFAMPIN]?
Answer: MIC [1]: 0.49 µM (≈ 0.403 µg/mL); MIC [2]: 0.21 µM; MIC [4]: 16.7 µM (≈ 13.7 µg/mL); MIC [5]: 0.038 µM (≈ 0.0313 µg/mL); IC50 (Vero): > 182 µM; MIC [8]: 0.089 µM
